Among the data in ChEMBL document CHEMBL1145927 (J Med Chem, 2003) are inhibition and IC50 values, retold here.

The structures appear in SMILES notation. Some results are limits rather than exact numbers.

One assay concerns the target T1, Prostaglandin G/H synthase 2 (Homo sapiens) (UniProt P35354).
T1 sequence (whole entry): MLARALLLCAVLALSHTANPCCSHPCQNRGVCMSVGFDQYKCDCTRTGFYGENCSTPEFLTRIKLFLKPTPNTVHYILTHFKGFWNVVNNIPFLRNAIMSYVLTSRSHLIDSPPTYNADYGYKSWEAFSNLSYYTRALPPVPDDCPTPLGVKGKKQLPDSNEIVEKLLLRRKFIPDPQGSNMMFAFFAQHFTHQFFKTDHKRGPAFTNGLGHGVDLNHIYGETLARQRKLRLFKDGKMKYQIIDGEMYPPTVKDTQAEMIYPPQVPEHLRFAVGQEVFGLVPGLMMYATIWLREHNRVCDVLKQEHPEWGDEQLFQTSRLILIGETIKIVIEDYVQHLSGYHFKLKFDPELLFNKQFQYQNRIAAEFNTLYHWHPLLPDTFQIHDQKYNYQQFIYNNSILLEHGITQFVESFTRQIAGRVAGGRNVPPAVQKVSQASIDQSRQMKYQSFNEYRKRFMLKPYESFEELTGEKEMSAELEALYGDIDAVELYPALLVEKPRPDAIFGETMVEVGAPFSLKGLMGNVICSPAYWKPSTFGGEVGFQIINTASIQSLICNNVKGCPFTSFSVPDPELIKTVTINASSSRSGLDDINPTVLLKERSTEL
The conditions noted are these: at 10 µM.
On to `CS(=O)(=O)c1ccc(-c2cc3c(cc2Cc2ccc(F)cc2)OCO3)cc1`, for which the inhibition was 0%.

In the case of `O=S(=O)(CF)c1ccc(-c2cc3c(cc2Cc2ccccc2)OCO3)cc1`, the inhibition turned out to be 50%.

In turn, `CCOC(=O)C1CCN(Cc2cc3c(cc2-c2ccc(S(C)(=O)=O)cc2)OCO3)CC1` displayed an inhibition of 20%.

Turning to `CS(=O)(=O)c1ccc(-c2cc3c(cc2C=C2CCCCCC2)OCO3)cc1`, the inhibition was determined as 100%.

`CS(=O)(=O)c1ccc(-c2cc3c(cc2CC2CCCCCC2)OCO3)cc1` returned an inhibition of 100%.

In a further assay the target is T2, Prostaglandin G/H synthase 1 (Homo sapiens, UniProt P23219). Kind of assay: Compound was tested for the inhibition of recombinant human Prostaglandin G/H synthase 1 (COX-1).
T2 sequence (P23219 whole entry): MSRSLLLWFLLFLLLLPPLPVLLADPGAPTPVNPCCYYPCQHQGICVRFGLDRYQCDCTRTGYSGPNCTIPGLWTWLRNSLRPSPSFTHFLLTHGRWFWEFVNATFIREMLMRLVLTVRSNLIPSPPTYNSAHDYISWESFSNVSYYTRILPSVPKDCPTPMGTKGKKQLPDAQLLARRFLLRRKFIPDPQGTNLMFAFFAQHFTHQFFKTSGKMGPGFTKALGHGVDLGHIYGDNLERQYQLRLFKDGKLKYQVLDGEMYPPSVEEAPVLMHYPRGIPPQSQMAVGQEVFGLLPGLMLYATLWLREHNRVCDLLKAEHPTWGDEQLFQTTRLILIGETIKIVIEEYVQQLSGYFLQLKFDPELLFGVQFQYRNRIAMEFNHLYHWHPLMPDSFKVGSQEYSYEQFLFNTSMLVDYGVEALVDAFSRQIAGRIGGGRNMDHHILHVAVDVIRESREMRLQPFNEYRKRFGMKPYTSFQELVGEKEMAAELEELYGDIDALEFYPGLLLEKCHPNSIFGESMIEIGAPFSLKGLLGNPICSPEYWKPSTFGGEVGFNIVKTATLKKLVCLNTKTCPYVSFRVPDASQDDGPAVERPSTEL
Settings: not given
Turning to `CS(=O)(=O)c1ccc(-c2cc3c(cc2C=C2CCCCCC2)OCO3)cc1`, the IC50 is over 100000 nM.

For another assay, the target named is T3, Prostaglandin G/H synthase 2 (Homo sapiens, UniProt P35354).
T3 sequence (P35354 whole entry): T1 sequence (whole entry)
Kind of assay: Compound was tested for the inhibition of recombinant human Prostaglandin G/H synthase 2 (COX-2).
Settings: not given
`CS(=O)(=O)c1ccc(-c2cc3c(cc2C=C2CCCCCC2)OCO3)cc1`: the IC50 amounted to 200 nM.

A further assay concerns the target T2, Prostaglandin G/H synthase 1. Kind of assay: In vitro average percent inhibition of human prostaglandin G/H synthase 1 (COX-1) at a concentration of 100 uM.
Settings: not given
An outline of the steps: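 Supplied recombinant human COX-1 (5 units) preincubated 2 min at 25 °C in 0.1 M Tris-HCl pH 8.0 with 5 mM EDTA, 2 mM phenol and heme; compound or DMSO added, 20 min at 25 °C; started with 10 mM arachidonic acid stock, 2 min at 37 °C; stopped with HCl, SnCl2 reduction; prostaglandins by EIA; percent inhibition versus solvent control.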
With `CS(=O)(=O)c1ccc(-c2cc3c(cc2C(=O)c2cccc(F)c2)OCO3)cc1`, the inhibition was determined as 50%.

Turning to `CS(=O)(=O)c1ccc(-c2cc3c(cc2C=C2CCCCCC2)OCO3)cc1`, the inhibition turned out to be 35%.

Take `CS(=O)(=O)c1ccc(-c2cc3c(cc2CC2CCCCCC2)OCO3)cc1`: the inhibition was 40%.

Another assay deals with T1, Prostaglandin G/H synthase 2 (Homo sapiens). Kind of assay: In vitro average percent Inhibition of Prostaglandin G/H synthase 2 (COX-2) at a concentration of 10 uM determined by human whole blood (HWB) assay.
Settings: not given
An outline of the steps:
(§1)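 Heparinized whole blood from male or female donors free of aspirin/NSAIDs for 14 days, 1 mL aliquots pre-warmed 15 min at 37 °C, 5% CO2; compound in DMSO, duplicate wells; COX-2 induced by E. coli LPS added 4.5 h later, incubated 5 h; stopped on ice with 2 mM EGTA; plasma methanol-extracted, TXB2 by EIA; average of two donors.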
`CS(=O)(=O)c1ccc(-c2cc3c(cc2-c2cc(F)cc(F)c2)OCO3)cc1` displayed an inhibition of 35%.

As for `COc1cc(Cc2cc(F)cc(F)c2)c(-c2ccc(S(C)(=O)=O)cc2)cc1OC`, the inhibition came out at 15%.

In turn, `CS(=O)(=O)c1ccc(-c2cc3c(cc2Cc2cc(F)cc(F)c2)OCCO3)cc1` yielded an inhibition of 40%.

The target is the same in a further assay. As to the kind of experiment: In vitro average percent Inhibition of Prostaglandin G/H synthase 2(COX-2) at a concentration of 1 uM determined in human whole blood by human whole blood (HWB) assay.
Settings: not given
It counts as tissue-based. In a few lines:
as §1
`CS(=O)(=O)c1ccc(-c2cc3c(cc2-c2cc(F)cc(F)c2)OCO3)cc1` had an inhibition of 0%.

For a further assay the target is unchanged. As to the kind of experiment: In vitro average percent Inhibition of Prostaglandin G/H synthase 2 (COX-2) at a concentration of 10 uM determined human whole blood by human whole blood (HWB) assay.
Settings: not given
In a few lines:
as §1
As for `CS(=O)(=O)c1ccc(-c2ccccc2C(=O)c2cccc(F)c2)cc1`, the inhibition came out at 40%.

The next assay has the same target. The conditions noted are these: at 1 µM.
Turning to `CS(=O)(=O)c1ccc(-c2cc3c(cc2Cc2ccc(F)cc2)OCO3)cc1`, the inhibition was 10%.

The compound `O=S(=O)(CF)c1ccc(-c2cc3c(cc2Cc2ccccc2)OCO3)cc1` returned an inhibition of 25%.

As to `CCOC(=O)C1CCN(Cc2cc3c(cc2-c2ccc(S(C)(=O)=O)cc2)OCO3)CC1`, the inhibition stood at 20%.

Compound `CS(=O)(=O)c1ccc(-c2cc3c(cc2C=C2CCCCCC2)OCO3)cc1` displayed an inhibition of 100%.

In turn, `CS(=O)(=O)c1ccc(-c2cc3c(cc2CC2CCCCCC2)OCO3)cc1` came in with an inhibition of 90%.

The target of a further assay is T2, Prostaglandin G/H synthase 1. As to the kind of experiment: In vitro average percent Inhibition of […] Prostaglandin G/H synthase 1 (COX-1) at a concentration of 100 uM determined by human whole blood (HWB) assay.
Settings: not given
On to `CS(=O)(=O)c1ccc(-c2cc3c(cc2-c2cc(F)cc(F)c2)OCO3)cc1`, for which the inhibition was determined as 65%.

The next assay shares this target. Kind of assay: In vitro average percent Inhibition of Prostaglandin G/H synthase 1 (COX-1) at a concentration of 100 uM determined in human whole blood assay by human whole blood (HWB) assay. The format is tissue-based.
Settings: not given
Compound `CS(=O)(=O)c1ccc(-c2ccccc2C=C2CCCCC2)cc1` had an inhibition of 60%.

The target in the next assay is T4, Prostaglandin G/H synthase 1 (Ovis aries) (UniProt P05979).
T4 sequence (whole entry): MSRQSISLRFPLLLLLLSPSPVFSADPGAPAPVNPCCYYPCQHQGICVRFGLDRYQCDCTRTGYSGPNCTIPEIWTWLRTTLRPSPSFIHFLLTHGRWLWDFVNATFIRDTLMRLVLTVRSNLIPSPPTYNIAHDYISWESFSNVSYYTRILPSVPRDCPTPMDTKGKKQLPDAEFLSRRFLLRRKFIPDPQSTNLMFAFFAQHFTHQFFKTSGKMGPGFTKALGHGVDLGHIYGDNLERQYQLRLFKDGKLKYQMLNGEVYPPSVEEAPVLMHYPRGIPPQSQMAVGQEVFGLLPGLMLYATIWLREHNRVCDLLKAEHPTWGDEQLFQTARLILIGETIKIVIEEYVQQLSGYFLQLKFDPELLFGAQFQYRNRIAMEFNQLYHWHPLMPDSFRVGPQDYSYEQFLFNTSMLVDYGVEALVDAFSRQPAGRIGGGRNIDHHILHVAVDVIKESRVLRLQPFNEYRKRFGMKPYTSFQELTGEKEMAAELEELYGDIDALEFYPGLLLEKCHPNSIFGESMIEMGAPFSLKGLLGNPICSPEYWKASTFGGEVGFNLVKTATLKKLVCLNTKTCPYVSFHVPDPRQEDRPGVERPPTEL
Kind of assay: Compound was tested for in vitro inhibition of recombinant ovine Prostaglandin G/H synthase 1 (COX-1) at a concentration of 100 uM.
Settings: not given
An outline of the steps:
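Supplied recombinant ovine COX-1 (5 units) preincubated 2 min at 25 °C in 0.1 M Tris-HCl pH 8.0 with 5 mM EDTA, 2 mM phenol and heme; compound or DMSO added, 20 min at 25 °C; started with 10 mM arachidonic acid stock, 2 min at 37 °C; stopped with HCl, SnCl2 reduction; prostaglandins by EIA; percent inhibition versus solvent control.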
As for `CS(=O)(=O)c1ccc(-c2cc3c(cc2Cc2ccc(F)cc2)OCO3)cc1`, the inhibition worked out at 10%.

Turning to `CS(=O)(=O)c1ccc(-c2cc3c(cc2C=C2CCCCCC2)OCO3)cc1`, the inhibition amounted to 0%.

Take `CS(=O)(=O)c1ccc(-c2cc3c(cc2CC2CCCCCC2)OCO3)cc1`: the inhibition turned out to be 10%.

A further assay deals with T2, Prostaglandin G/H synthase 1. As to the kind of experiment: Compound was tested for the inhibition of human Prostaglandin G/H synthase 1 (COX-1) in human whole blood. It counts as tissue-based.
Settings: not given
In turn, `CS(=O)(=O)c1ccc(-c2cc3c(cc2C(=O)c2cccc(F)c2)OCO3)cc1` had an IC50 of 20000 nM.

A further assay has the same target. Conditions: at 100 µM.
Compound `O=S(=O)(CF)c1ccc(-c2cc3c(cc2Cc2ccccc2)OCO3)cc1` registered an inhibition of 50%.

`CCOC(=O)C1CCN(Cc2cc3c(cc2-c2ccc(S(C)(=O)=O)cc2)OCO3)CC1` displayed an inhibition of 0%.

The target is the same in the next assay. As to the kind of experiment: In vitro average percent Inhibition of Prostaglandin G/H synthase 1 (COX-1) at a concentration of 100 uM determined in human whole blood by human whole blood (HWB) assay. It counts as tissue-based.
Settings: not given
In the case of `CS(=O)(=O)c1ccc(-c2ccccc2Cc2cccc(F)c2)cc1`, the inhibition is 35%.

Regarding `COc1cc(Cc2cc(F)cc(F)c2)c(-c2ccc(S(C)(=O)=O)cc2)cc1OC`, the inhibition worked out at 0%.

The compound `CS(=O)(=O)c1ccc(-c2ccccc2C(=O)c2cccc(F)c2)cc1` had an inhibition of 45%.

The compound `CS(=O)(=O)c1ccc(-c2cc3c(cc2Cc2cc(F)cc(F)c2)OCCO3)cc1` had an inhibition of 70%.

Another assay concerns the target T3, Prostaglandin G/H synthase 2. As to the kind of experiment: Compound was tested for the inhibition of human Prostaglandin G/H synthase 2 (COX-2) in human whole blood.
Settings: not given
The format is tissue-based.
In turn, `CS(=O)(=O)c1ccc(-c2cc3c(cc2C(=O)c2cccc(F)c2)OCO3)cc1` yielded an IC50 of 1000 nM.
